Where two headings read alike, the source gives them in different places.

This is an account of results in publication PMC4449380 (Advances in Therapy, 2015).

The format of data set [1] is in vivo, healthy Japanese males. The essentials:
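Open-label add-on study in 12 males: luseogliflozin 5 mg Day 1, pioglitazone 30 mg Days 2–7, both Day 8, dosed before breakfast. Blood was drawn pre-dose and 0.25–24 h on Days 1, 7 and 8. LC–MS/MS measured luseogliflozin (0.05–100 ng/mL) and pioglitazone with M-III/M-IV (10–2000 ng/mL). […] GMR with 90% CI was by ANOVA with treatment fixed and subject random.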

A further data set has as its system OAT1. As to conditions: in vitro; ref Taisho Pharmaceutical Co., Ltd., data on file; cited from earlier work.
For a further data set, the system named is OAT3. As to conditions: in vitro; ref Taisho Pharmaceutical Co., Ltd., data on file; cited from earlier work.
For another data set, the system named is CYP2C8. The following applies: in vitro; ref Taisho Pharmaceutical Co., Ltd., data on file; cited from earlier work.
A further data set can be described thus: Safety assessments. Type of data set: in vivo, healthy Japanese males. In a few lines: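 Safety was monitored across six single-site studies of 12 healthy males aged 20–39 years, hospitalized during dosing. Adverse events were recorded by nature and frequency, including changes in laboratory values, vital signs and 12-lead ECG. Investigators judged hypoglycemia from symptoms or blood glucose.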

A further data set has as its system CYP3A4. The following applies: in vitro; ref Taisho Pharmaceutical Co., Ltd., data on file; cited from earlier work.
A further data set concerns CYP2E1. The following applies: in vitro; ref Taisho Pharmaceutical Co., Ltd., data on file; cited from earlier work.
In the next data set the test system is OATP1B1. The following applies: in vitro; ref Taisho Pharmaceutical Co., Ltd., data on file; cited from earlier work.
Data set [2] is classed as in vivo, healthy Japanese males. As to conditions: co-administered with miglitol. The essentials: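 Randomized open-label crossover in 12 males using six sequences with ≥7-day washout. Single oral doses of luseogliflozin 5 mg, miglitol 50 mg, or both were given before breakfast while hospitalized. Venous blood was drawn pre-dose and 0.25–24 h post-dose. Plasma luseogliflozin was measured by LC–MS/MS (0.05–100 ng/mL). Cmax was derived non-compartmentally. GMR with 90% CI, combination vs alone, used ANOVA with treatment, sequence and timing fixed and subject random.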

For data set [3] the following is noted: ref Taisho Pharmaceutical Co., Ltd., data on file; cited from earlier work.
The test system of another data set is CYP2B6. The following applies: in vitro; ref Taisho Pharmaceutical Co., Ltd., data on file; cited from earlier work.
Another data set concerns CYP1A2. The following applies: in vitro; ref Taisho Pharmaceutical Co., Ltd., data on file; cited from earlier work.
For data set [4] the following is noted: cited from earlier work.
The next data set concerns CYP2C9. The following applies: in vitro; ref Taisho Pharmaceutical Co., Ltd., data on file; cited from earlier work.
A further data set deals with CYP2A6. As to conditions: in vitro; ref Taisho Pharmaceutical Co., Ltd., data on file; cited from earlier work.
The next data set concerns CYP2D6. As to conditions: in vitro; ref Taisho Pharmaceutical Co., Ltd., data on file; cited from earlier work.
The nature of data set [5]: 24-h cumulative urinary glucose excretion. The data set is classed as in vivo, healthy Japanese males. The following applies: luseogliflozin in combination with an OAD. The essentials:
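Healthy males, 12 per study. Pooled urine was collected for 24 h pre-dose and 0–24 h post-dose, and urine glucose was measured. Glimepiride arm: randomized three-way crossover of single doses (luseogliflozin 5 mg, glimepiride 1 mg, or both) before breakfast, with ≥7-day washout. Metformin arm: same design with 250 mg under fasting. Voglibose arm: add-on design, urine collected Days 1, 7 and 8.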

Data set [6] concerns breast cancer resistance protein. As to conditions: in vitro; ref Taisho Pharmaceutical Co., Ltd., data on file; cited from earlier work.
Another data set deals with P-glycoprotein. The following applies: in vitro; ref Taisho Pharmaceutical Co., Ltd., data on file; cited from earlier work.
Data set [7] has as its system organic cation transporter 2. As to conditions: in vitro; ref Taisho Pharmaceutical Co., Ltd., data on file; cited from earlier work.

Consider `CCc1ccc(CCOc2ccc(CC3SC(=O)NC3=O)cc2)nc1` (racemic) [Pioglitazone, (±)-5(-)[p(-)[2-(5-ethyl-2-pyridyl)ethoxy]benzyl]-2,4-thiazolidinedione, reference compound], for which the “decrease in C max and AUC0–24h of pioglitazone” value in data set [1] (co-administration with luseogliflozin) was “about 10%”.

`CCOc1ccc(Cc2cc([C@@H]3S[C@H](CO)[C@@H](O)[C@H](O)[C@H]3O)c(OC)cc2C)cc1` [Luseogliflozin, (1S)-1,5-Anhydro-1-[5-(4-ethoxybenzyl)-2-methoxy-4-methylphenyl]-1-thio-D-glucitol]: the IC50 with OAT1, in the data set with OAT3, in the data set with CYP2C8, in the data set on CYP3A4, in the data set with CYP2E1 and in the data set with OATP1B1 was > 100 µM throughout. The IC50 (in the data set with CYP2B6; with CYP1A2; with CYP2C9; with CYP2A6; in the data set with CYP2D6; in data set [6]) was > 100 µM in each case. Also, the IC50 (with P-glycoprotein; in data set [7]) was > 100 µM in each case. In addition, the “serious adverse events or adverse events requiring treatment discontinuation” value in the data set “Safety assessments” (all six studies, luseogliflozin alone or with OADs) is “no serious adverse events”. Moreover, the “changes in laboratory tests, vital signs, or electrocardiography” value in “Safety assessments” (all studies) is listed as “no clinically relevant changes”. Further, the hypoglycemia entry in “Safety assessments” (any of the studies) is listed as “no episodes of hypoglycemia”. The adverse events entry in “Safety assessments” (luseogliflozin administered alone or in combination with the other OADs) is recorded as “no adverse events”; in “Safety assessments” (luseogliflozin in combination with glimepiride, mild in severity), “One adverse event (white blood cell urine positive) occurred in one subject”; in the data set “Safety assessments” (luseogliflozin in combination with metformin (nausea; nausea and headache), mild in severity), “three events occurred in two subjects”. In addition, the “change in C max of luseogliflozin” value in [2] and in [1] (co-administered with pioglitazone) was “about 15%” throughout. For the same molecule, the “enzymes involved in the metabolism” value in [3] is “cytochrome P450 (CYP) isoforms 3A4/5, 4A11, 4F2, and 4F3B, and UDP-glucuronosyltransferase 1A1”. The incidence of hypoglycemia is on record as 10.7% in [4] (in combination with a sulfonylurea, over 52 weeks) and 0.9–3.4% in data set [4] (in combination with other classes of OADs). Also, the “hemoglobin A1c and fasting plasma glucose” value in [4] (in combination with other classes of OADs for 52 weeks) is listed as “significantly reduced”. For the same molecule, the “rate of adverse drug reactions” value in data set [4] (in combination with other classes of OADs, 52 weeks) is 12.4–25.4%. Further, the “UGE compared with luseogliflozin alone” value in data set [5] is “slightly reduced”.

One may read the IC50 as the concentration at which inhibition is half-maximal.
